In assay [1] the test system is Trypanosoma brucei rhodesiense. The experiment in a line: Trypanocidal activity against Trypanosoma brucei rhodesiense STIB 900 after 72 hrs. The assay is classed as functional, organism-based.
The subject of assay [2] is Plasmodium falciparum. In words: Antiplasmodial activity against chloroquine and pyrimethamine-resistant Plasmodium falciparum K1 infected human erythrocytes after 48 hrs by [3H]hypoxanthine uptake. It counts as functional, organism-based. In short, it runs like this: (§1)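 Top test concentration was 5.0 µg mL-1.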
The subject of the next assay is L6. The experiment in a line: Cytotoxicity against rat L6 cells after 4 days. It counts as cell-based. The following applies: L6, 96 h. In short, it runs like this:
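Mammalian-cell cytotoxicity was tested up to a highest concentration of 90 µg mL-1.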

The subject of another assay is Trypanosoma cruzi. The experiment in a line: Trypanocidal activity against trypomastigotes of Trypanosoma cruzi Tulahuen C2C4 infected in rat L6 cells after 4 days. It counts as functional, organism-based. Conditions: L6, 96 h.
Assay [3] has as its system Plasmodium falciparum. The experiment in a line: Antiplasmodial activity against multi drug-sensitive Plasmodium falciparum NF54 infected human erythrocytes after 48 hrs by [3H]hypoxanthine uptake. It counts as functional, organism-based. In short, it runs like this:
as §1

In brackets after ≈: the same amount, converted by molar mass. Bounds are passed on as bounds.

`CC(=O)c1c(O[C@@H]2O[C@H](CO)[C@@H](O)[C@H](O)[C@H]2O)cc(O)c(-c2c(C)cc(O)c3c2C(=O)c2cccc(O)c2C3=O)c1O` [BULBINELONESIDE D]: the IC50 in assay [1] worked out at 0.7 µg/mL (≈ 1.2 µM); in the assay on Plasmodium falciparum [2] it was 0.41 µg/mL (≈ 0.704 µM); with Trypanosoma cruzi, 6.8 µg/mL (≈ 11.7 µM); in the assay on Plasmodium falciparum [3], 0.43 µg/mL (≈ 0.738 µM). In the assay with L6, this compound returned an MIC of 90 µg/mL (≈ 155 µM).
`COc1c(C(C)=O)c(O)cc(O)c1-c1c(CO)cc(O)c2c1C(=O)c1cccc(O)c1C2=O` [GABOROQUINONE A]: the IC50 in assay [1] was found to be 5.1 µg/mL (≈ 11.3 µM); in the assay on Plasmodium falciparum [2] it was 4.8 µg/mL (≈ 10.7 µM); with Trypanosoma cruzi, 33.1 µg/mL (≈ 73.5 µM); in the assay on Plasmodium falciparum [3], 4.2 µg/mL (≈ 9.33 µM). Also, the MIC in the assay on L6 was over 90 µg/mL.
In the same order, the values of `COc1cc(O)c(-c2c(CO)cc(O)c3c2C(=O)c2cccc(O)c2C3=O)c(O)c1C(C)=O` [GABOROQUINONE B] are 45.5 µg/mL (≈ 101 µM), over 5 µg/mL, over 90 µg/mL, over 5 µg/mL and over 90 µg/mL.
Turning to `COc1cc(O)c(-c2c(C)cc(O)c3c2C(=O)c2cccc(O)c2C3=O)c(O)c1C(C)=O` [KNIPHOLONE], the half-inhibitory concentration (IC50) in assay [1] turned out to be 9.3 µg/mL (≈ 21.4 µM); in the assay on Plasmodium falciparum [2] it was 0.67 µg/mL (≈ 1.54 µM); with Trypanosoma cruzi, 7.6 µg/mL (≈ 17.5 µM); in the assay on Plasmodium falciparum [3] it was 0.91 µg/mL (≈ 2.09 µM). The same compound displayed an MIC in the assay with L6 of 33 µg/mL (≈ 76 µM).

What is called IC50 is the concentration at which inhibition is half-maximal. High values mean weaker potency in that assay, low ones greater potency in that assay.

For the origin of these results see ChEMBL document CHEMBL1150611, “Gaboroquinones A and B and 4'-O-demethylknipholone-4'-O-beta-D-glucopyranoside, phenylanthraquinones from the roots of Bulbine frutescens” (J Nat Prod, 2002).
